These results are taken from ChEMBL document CHEMBL1155527 (J Med Chem, 2010).

Data set [1] can be described thus: Solubility in ammonium acetate buffer at pH 7.4 by pseudothermodynamic equilibrium assay. The class given is physicochemical.
The subject of data set [2] is CYP3A4. In words: Metabolic stability assessed as compound remaining after 1 hr in presence of human CYP3A4. The data set is classed as ADME. The following applies: read-out: Stability.
The target of another data set is CYP2D6 (Homo sapiens, UniProt P10635). In words: Inhibition of CYP2D6 at 3 uM by Gentest method. The data set is classed as ADME.
Sequence of CYP2D6 (P10635 whole entry): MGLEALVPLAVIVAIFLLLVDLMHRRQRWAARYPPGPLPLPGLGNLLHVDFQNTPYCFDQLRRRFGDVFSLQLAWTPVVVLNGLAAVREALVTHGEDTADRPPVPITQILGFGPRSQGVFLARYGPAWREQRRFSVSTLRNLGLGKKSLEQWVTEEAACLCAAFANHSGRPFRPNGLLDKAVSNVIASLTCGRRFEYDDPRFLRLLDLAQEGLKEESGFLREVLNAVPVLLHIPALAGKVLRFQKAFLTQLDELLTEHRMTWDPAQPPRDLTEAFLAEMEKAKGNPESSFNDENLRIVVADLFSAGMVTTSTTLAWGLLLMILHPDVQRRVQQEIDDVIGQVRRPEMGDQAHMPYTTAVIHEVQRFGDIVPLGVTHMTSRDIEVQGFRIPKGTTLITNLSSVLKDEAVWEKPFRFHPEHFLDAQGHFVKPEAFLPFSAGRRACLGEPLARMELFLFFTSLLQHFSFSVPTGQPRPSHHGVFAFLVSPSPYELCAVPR
The target in data set [3] is CYP3A4 (Homo sapiens, UniProt P08684). In words: Inhibition of CYP3A4 at 3 uM by Gentest method. The class given is ADME.
Sequence of CYP3A4 (Homo sapiens, UniProt P08684) (P08684 whole entry): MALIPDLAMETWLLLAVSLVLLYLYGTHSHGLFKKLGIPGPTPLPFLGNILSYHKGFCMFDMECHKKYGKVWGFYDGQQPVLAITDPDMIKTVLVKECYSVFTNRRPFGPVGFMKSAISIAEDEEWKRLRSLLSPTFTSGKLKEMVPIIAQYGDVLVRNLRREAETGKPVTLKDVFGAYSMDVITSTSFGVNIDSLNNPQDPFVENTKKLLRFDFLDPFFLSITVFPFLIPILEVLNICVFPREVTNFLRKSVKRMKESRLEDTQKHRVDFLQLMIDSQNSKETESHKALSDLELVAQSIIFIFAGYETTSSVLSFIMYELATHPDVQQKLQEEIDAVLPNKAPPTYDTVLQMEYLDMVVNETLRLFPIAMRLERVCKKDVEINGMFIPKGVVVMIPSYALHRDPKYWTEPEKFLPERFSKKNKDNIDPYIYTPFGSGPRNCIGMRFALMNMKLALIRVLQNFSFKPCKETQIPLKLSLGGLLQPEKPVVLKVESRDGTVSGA
The target in the next data set is CYP2C9 (Homo sapiens, UniProt P11712). In words: Inhibition of CYP2C9 at 3 uM by Gentest method. The class given is ADME.
Sequence of CYP2C9 (P11712 whole entry): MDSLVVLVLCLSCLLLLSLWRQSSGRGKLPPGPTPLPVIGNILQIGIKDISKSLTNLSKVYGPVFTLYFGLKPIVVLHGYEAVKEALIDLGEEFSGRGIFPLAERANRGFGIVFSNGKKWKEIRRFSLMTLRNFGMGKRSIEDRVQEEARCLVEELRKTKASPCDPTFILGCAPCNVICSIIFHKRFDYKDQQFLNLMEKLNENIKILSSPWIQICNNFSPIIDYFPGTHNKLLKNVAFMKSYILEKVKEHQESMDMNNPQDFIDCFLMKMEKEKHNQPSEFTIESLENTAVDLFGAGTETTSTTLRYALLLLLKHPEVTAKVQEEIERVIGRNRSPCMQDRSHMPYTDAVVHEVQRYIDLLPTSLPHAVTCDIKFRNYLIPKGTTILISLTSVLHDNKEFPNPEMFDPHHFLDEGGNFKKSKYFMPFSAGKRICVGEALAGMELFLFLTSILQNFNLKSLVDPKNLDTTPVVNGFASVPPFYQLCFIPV
Data set [4] can be described thus: Intrinsic clearance in rat liver microsomes by LC-MS/MS analysis. The class given is ADME, Microsome. The procedure, abridged: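 Rat liver microsomes (0.633 mg/mL protein in 0.1 M potassium phosphate pH 7.4 with EDTA) were incubated with test compound and NADPH regenerating agent for 15 min at 37 °C, against a time-0 control, in duplicate. Reactions were quenched with cold acetonitrile, centrifuged, and supernatants analyzed by LC-MS.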
A general note: Liver microsomes are vesicles of endoplasmic reticulum, rich in cytochrome P450 enzymes.

For data set [5], the target named is Neuronal acetylcholine receptor; alpha4/beta2 (Homo sapiens, UniProt P17787+P43681). In words: Agonist activity at alpha4beta2 nAChR. The data set is classed as functional.
Sequence of Neuronal acetylcholine receptor; alpha4/beta2 (P17787 whole entry): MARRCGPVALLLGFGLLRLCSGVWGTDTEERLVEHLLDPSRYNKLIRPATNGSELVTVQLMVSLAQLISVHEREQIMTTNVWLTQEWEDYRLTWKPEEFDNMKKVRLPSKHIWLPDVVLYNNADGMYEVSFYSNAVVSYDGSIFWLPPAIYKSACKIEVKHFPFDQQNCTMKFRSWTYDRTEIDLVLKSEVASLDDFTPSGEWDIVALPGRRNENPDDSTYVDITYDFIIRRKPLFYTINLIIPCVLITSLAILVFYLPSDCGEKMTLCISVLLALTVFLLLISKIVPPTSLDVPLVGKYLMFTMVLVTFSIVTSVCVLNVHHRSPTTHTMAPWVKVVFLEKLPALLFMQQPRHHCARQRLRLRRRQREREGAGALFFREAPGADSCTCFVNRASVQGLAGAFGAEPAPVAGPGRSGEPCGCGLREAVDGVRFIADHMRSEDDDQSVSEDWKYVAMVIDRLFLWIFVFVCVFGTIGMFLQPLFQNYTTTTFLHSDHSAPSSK
Sequence of Neuronal acetylcholine receptor; alpha4/beta2 (P43681 whole entry): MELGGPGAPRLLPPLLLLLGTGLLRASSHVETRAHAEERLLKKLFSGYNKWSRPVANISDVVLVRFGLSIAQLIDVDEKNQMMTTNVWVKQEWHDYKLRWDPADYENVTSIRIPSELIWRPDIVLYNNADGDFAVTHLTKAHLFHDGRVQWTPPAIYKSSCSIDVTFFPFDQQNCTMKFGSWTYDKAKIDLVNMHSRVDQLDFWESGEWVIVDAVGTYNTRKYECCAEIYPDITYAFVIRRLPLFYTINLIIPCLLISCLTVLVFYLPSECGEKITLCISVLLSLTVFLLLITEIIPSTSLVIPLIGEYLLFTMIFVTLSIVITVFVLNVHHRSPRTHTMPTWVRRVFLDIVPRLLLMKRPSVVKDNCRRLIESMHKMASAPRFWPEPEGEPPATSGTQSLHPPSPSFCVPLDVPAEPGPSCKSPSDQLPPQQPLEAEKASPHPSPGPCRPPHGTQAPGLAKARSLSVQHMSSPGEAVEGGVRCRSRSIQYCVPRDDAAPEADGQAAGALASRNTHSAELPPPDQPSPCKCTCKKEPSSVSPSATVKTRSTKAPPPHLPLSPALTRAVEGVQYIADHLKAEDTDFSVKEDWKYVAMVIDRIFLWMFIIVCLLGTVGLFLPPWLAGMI
The target in data set [6] is 5-hydroxytryptamine receptor 4 (Homo sapiens, UniProt Q13639). In words: Binding affinity to 5HT4 receptor. Put shortly:
(§1)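 Screened at 10 μM in a panel of about 70 receptor binding sites (Novascreen).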

For data set [7], the target named is T1, Alpha-2A adrenergic receptor (Homo sapiens, UniProt P08913).
T1 sequence (P08913 whole entry): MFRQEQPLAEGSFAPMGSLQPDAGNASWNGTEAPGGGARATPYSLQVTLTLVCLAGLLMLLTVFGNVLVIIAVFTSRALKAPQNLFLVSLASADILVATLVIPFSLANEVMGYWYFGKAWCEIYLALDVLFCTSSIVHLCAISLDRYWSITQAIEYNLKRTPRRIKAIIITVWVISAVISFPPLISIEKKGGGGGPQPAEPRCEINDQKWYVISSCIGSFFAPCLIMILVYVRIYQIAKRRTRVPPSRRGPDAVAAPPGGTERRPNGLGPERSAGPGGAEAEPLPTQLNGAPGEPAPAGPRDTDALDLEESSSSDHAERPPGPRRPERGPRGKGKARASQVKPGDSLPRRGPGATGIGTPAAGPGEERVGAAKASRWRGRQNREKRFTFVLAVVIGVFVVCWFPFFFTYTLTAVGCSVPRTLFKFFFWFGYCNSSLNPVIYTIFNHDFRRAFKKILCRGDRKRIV
In words: Binding affinity to adrenergic alpha2A receptor. Put shortly: as §1

The target of data set [8] is T2, Alpha-2B adrenergic receptor (Homo sapiens, UniProt P18089).
T2 sequence (P18089 whole entry): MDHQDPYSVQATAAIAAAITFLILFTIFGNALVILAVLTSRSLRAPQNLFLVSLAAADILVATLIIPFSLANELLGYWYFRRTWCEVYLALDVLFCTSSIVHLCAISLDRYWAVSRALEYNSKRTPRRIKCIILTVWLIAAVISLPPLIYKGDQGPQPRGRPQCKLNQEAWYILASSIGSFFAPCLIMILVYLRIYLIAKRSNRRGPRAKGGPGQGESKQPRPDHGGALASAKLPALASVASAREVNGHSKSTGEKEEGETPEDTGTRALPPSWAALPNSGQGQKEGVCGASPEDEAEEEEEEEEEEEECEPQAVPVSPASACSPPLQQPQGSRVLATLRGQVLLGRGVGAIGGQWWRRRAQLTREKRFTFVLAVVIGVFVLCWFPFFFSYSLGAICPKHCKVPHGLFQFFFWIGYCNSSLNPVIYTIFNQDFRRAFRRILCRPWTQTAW
In words: Binding affinity to adrenergic alpha2B receptor. Put shortly:
as §1

The test system of data set [9] is Rattus norvegicus. In words: Cmax in Long Evans rat at 3 mg/kg, po. More on the design: dose 3 mg/kg, route oral. The data set is classed as ADME, organism-based. As to conditions: in vivo. The procedure, abridged:
(§2)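 Male Long Evans rats (6-8 weeks, 250-550 g) given a single 3 mg/kg oral dose as a solution in 2% Tween, 0.5% methocell in water. Plasma sampled over 6 h. Levels measured by LC-MS/MS after acetonitrile protein precipitation with internal standard; detection limit 1 ng/mL.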

Data set [10] can be described thus: Tmax in Long Evans rat at 3 mg/kg, po. Also on record: dose 3 mg/kg, route oral. The class given is ADME, organism-based. As to conditions: in vivo. Put shortly: as §2
Data set [11] in a line: AUC (last) in Long Evans rat at 3 mg/kg, po. The class given is ADME, organism-based. More on the design: time 0 - last, dose 3 mg/kg, route oral. The following applies: plasma. The procedure, abridged:
as §2

A short description of data set [12]: Oral bioavailability in Han Wistar rat assessed as ratio of AUC (0 to infinity) at 10 mg/kg, po normalized to 2 mg/kg, iv. The class given is ADME, organism-based. As to conditions: in vivo.
Data set [13] is described as follows: Half life in Han Wistar rat at 10 mg/kg, po and 2 mg/kg, iv. As to conditions: in vivo. The data set is classed as ADME, organism-based.
Data set [14] can be described thus: Ratio of drug level from brain to plasma in Han Wistar rat at 2 mg/kg, po. The data set is classed as ADME, organism-based. More on the design: dose 2 mg/kg, route oral. As to conditions: read-out: BPR. The procedure, abridged: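 Male Han Wistar rats received a single 2 mg/kg po dose. Ratio calculated from brain and plasma AUC0-inf.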
Data set [15] is described as follows: AUC (0 to infinity) in brain of Han Wistar rat at 2 mg/kg, po. The class given is ADME, organism-based. Also on record: time infinity, dose 2 mg/kg, route oral.
A short description of data set [16]: AUC (0 to infinity) in plasma of Han Wistar rat at 2 mg/kg, po. The class given is ADME, organism-based. More on the design: time infinity, dose 2 mg/kg, route oral.
The subject of data set [17] is Rattus norvegicus. In words: Inhibition of MK-801-induced cognitive function in po dosed Long Evans rat administered 60 mins prior to MK801 challenge measured after 1 hr by novel object recognition test. The class given is functional. The following applies: read-out: MED. The procedure, abridged:
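NOR in rats: vehicle or test compound (0.3-30 mg/kg po) 60 min before the sample trial, and MK-801 (0.03 mg/kg ip) 30 min before. Sample trial was 5 min with two identical objects. Choice trial, 1 h later, was 5 min with one familiar and one novel object. N = 10 per group.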

Data set [18] has as its system Rattus norvegicus. In words: Inhibition of MK-801-induced perceptual processing in po dosed Long Evans rat administered 60 mins prior to MK801 challenge measured after 1 hr by prepulse inhibition test. The class given is functional. As to conditions: read-out: MED. Put shortly: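 Rat prepulse inhibition: test compound (1-30 mg/kg) given po 60 min and MK-801 (0.085 mg/kg) sc 10 min before testing. After 5 min at 64 dB background, 61 trials were run: 120 dB pulse alone or with a 69/74/79 dB prepulse 100 ms earlier. PPI = 100 - (prepulse/pulse startle × 100). Chronic arm: 3 mg/kg po daily for 14 days.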

Data set [19] addresses T3, 5-hydroxytryptamine receptor 3A (Homo sapiens, UniProt P46098).
T3 sequence (P46098 whole entry): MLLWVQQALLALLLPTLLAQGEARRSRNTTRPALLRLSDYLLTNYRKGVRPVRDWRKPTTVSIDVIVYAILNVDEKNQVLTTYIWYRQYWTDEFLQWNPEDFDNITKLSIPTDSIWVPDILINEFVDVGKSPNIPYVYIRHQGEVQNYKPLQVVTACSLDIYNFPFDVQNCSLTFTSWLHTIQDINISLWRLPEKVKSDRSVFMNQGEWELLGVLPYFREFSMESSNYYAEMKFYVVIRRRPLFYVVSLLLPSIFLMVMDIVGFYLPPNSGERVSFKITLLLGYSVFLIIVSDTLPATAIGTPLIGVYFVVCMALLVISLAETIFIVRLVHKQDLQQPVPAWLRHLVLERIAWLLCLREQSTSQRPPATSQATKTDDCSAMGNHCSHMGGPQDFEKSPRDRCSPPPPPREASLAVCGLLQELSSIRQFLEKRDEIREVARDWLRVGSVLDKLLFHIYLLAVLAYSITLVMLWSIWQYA
In words: Antagonist activity at human 5HT3A receptor expressed in HEK293 cells by FLIPR assay.

Converted amounts (≈) assume the structure as drawn.

Sequence of 5-hydroxytryptamine receptor 4 (Q13639 whole entry): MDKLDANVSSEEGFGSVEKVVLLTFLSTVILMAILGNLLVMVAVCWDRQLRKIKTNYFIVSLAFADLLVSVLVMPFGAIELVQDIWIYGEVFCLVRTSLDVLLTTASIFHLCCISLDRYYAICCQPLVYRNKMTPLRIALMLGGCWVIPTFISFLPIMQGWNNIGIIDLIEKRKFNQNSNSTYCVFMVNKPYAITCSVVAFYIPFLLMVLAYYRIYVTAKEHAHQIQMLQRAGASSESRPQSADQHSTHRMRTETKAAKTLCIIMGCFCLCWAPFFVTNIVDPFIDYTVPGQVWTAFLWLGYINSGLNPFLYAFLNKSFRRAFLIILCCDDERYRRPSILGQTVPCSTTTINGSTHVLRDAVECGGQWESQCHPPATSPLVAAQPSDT

Broadly, the thermodynamic solubility is the concentration in solution at equilibrium with solid. What is called inhibition is the drop in the measured response relative to a control, in per cent. By microsomal CLint is commonly meant the rate of metabolic loss divided by the concentration. The term IC50 denotes the point on the concentration scale where inhibition reaches its midpoint. Read a low IC50 as higher potency. Broadly, the Ki is the dissociation constant of the complex between target and ligand, obtained from inhibition or displacement. Read a low Ki as tighter binding. As a reminder, the Cmax is the peak of the concentration-time curve. A word on the Tmax: it is the time at which the peak concentration occurs. Usually AUC(0-t) stands for exposure summed from dosing to a finite time, without extrapolation to infinity. Read a high AUC(0-t) as more exposure. By bioavailability is commonly meant the share of a dose that reaches the circulation, judged against a reference dose that is usually intravenous. What is called half-life is the time in which the quantity being followed falls by half. Low readings indicate fast loss, high ones slow loss. The AUC(0-inf) is the area under the concentration-time curve extrapolated to infinity. A higher AUC(0-inf) goes with high exposure. For the compound `O=C(NCCCCN1CCCCC1)Nc1ccc(-c2ccc(F)cc2)nc1`, the solubility (thermodynamic) in data set [1] was 121 µM (≈ 44.8 µg/mL). In the data set on CYP3A4 [2], the remaining at 1 h stood at 75%. The inhibition at 3 µM is 19% on CYP2D6, 0% on CYP3A4 [3] and -17% against CYP2C9. In data set [4], this compound returned an intrinsic clearance (microsomal CLint) of less than 5 µL/min/mg. In addition, the half-inhibitory concentration (IC50) in [5] is more than 30 µM; in data set [7] it was 7.5 µM; in [8] it was 35 µM; in data set [19], more than 30 µM. In [6], this compound showed a Ki of 6 µM. Besides, the peak concentration (Cmax) in the data set on Rattus norvegicus [9] is 40 ng/mL. Further, the time of peak concentration (Tmax) in data set [10] was 5.3 h. Also, the AUC(0-t) in data set [11] was determined as 318 ng·h/mL. Further, in [12], the bioavailability amounted to 100%. In data set [13], this compound gave a half-life of 3.5 h. For the same compound, the Kp in data set [14] turned out to be 0.3. Also, the area under the curve AUC(0-inf) in data set [15] came to 215 ng·h/mL; in [16] it was 768 ng·h/mL. In addition, the minimal effective dose in the data set with Rattus norvegicus [17] and with Rattus norvegicus [18] was 3 mg/kg in each case.
